In article PMC2223369 (The Journal of General Physiology, 1999):

Legend:
[1] = system: alpha subunit of type IIA sodium channels; experiment: Use-dependent block, conditioning pulse protocol; assay type: cell-based, rat; settings: for use-dependent block, conditioning pulse protocol (in words): Fig. 5 and 6; for use-dependent block at 200 mV: wild-type channels, conditioning pulses to 200 mV
[2] = system: alpha subunit of type IIA sodium channels; experiment: Fast peptide block of LqTx-modified sodium channels, whole-cell patch clamp; assay type: cell-based, rat; settings: 100 nM LqTx; for k b(0 mV), blocking rate / k u(0 mV), unblocking rate: 1 mM peptide, SEM; for k b(0 mV), blocking rate: calculated from τ and Fss by Eq. 2, mean ± SEM; for k u(0 mV), unblocking rate: calculated from τ and Fss by Eq. 3, mean ± SEM; for fraction of extrapolated peak sodium current unblocked at steady state / fast block of LqTx-modified sodium channels (in words): 1 mM peptide intracellular, 0 mV
Method in brief: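 CHO cells stably expressing the channel alpha subunit, recorded 24 h after subculture; whole-cell patch clamp at 22–25°C. Pipette carries 1 mM test peptide, and recording starts about 20 min after break-in. LqTx-modified currents are elicited by steps from −80 mV to 0 mV. Decay is fit to a single exponential, with Fss = B/(A+B). kb and ku come from τ and Fss.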

sodium channels = settings: ref Eaholtz et al., cited from earlier work
[3] = system: alpha subunit of type IIA sodium channels; experiment: Recovery from fast block, two-pulse voltage protocol; assay type: cell-based, rat; settings: for time constant of recovery from fast block at −80 mV: interpulse −80 mV, mean ± SEM, n = 5
Method in brief: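 CHO cells stably expressing the channel alpha subunit, under whole-cell clamp at 22–25°C with 1 mM test peptide in the pipette; channels LqTx-modified. Two 0-mV test pulses give the ratio I2/I1. The protocol is repeated 20× with the interpulse interval increased by Δt each time. Interpulse voltage is −80, −100, −120 or −140 mV. Recovery versus interval is fit to a single exponential for the time constant.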

[4] = 1 mM peptide, channels not modified by LqTx

NC(=O)[C@@H](N)Cc1ccccc1 [F-NH2, phenylalanine-amide]
use-dependent block, conditioning pulse protocol (in words) [1, 4]: not effective in use-dependent block

Ac-KIFMTK-NH2
use-dependent block, conditioning pulse protocol (in words) [1, 4]: poor use-dependent blocker
k b(0 mV), blocking rate [2]: 2881 ± 263 s⁻¹
k u(0 mV), unblocking rate [2]: 731 ± 8 s⁻¹

DIFMK-NH2
use-dependent block, conditioning pulse protocol (in words) [1, 4]: much less effective than ac-KIFMK-NH2

FM-NH2
use-dependent block, conditioning pulse protocol (in words) [1, 4]: not effective in use-dependent block

KIFM-NH2
use-dependent block, conditioning pulse protocol (in words) [1, 4]: substantial use-dependent block
fraction of extrapolated peak sodium current unblocked at steady state [2]: 42%
k b(0 mV), blocking rate [2]: 1751 ± 163 s⁻¹
k u(0 mV), unblocking rate [2]: 1283 ± 149 s⁻¹

KIFMT-NH2
use-dependent block, conditioning pulse protocol (in words) [1, 4]: much less effective than ac-KIFMK-NH2
fast block of LqTx-modified sodium channels (in words) [2]: rapidly blocked LqTx-modified sodium currents
k u(0 mV), unblocking rate [2]: 386 ± 81 s⁻¹

ac-DIFMT-NH2
use-dependent block, conditioning pulse protocol (in words) [1, 4]: no effect at all
fast block of LqTx-modified sodium channels (in words) [2]: did not produce significant fast block

ac-KAFAK-NH2
fast block of sodium channels (in words) (sodium channels; 1994): did not produce fast block
use-dependent block, conditioning pulse protocol (in words) [1, 4]: less effective
use-dependent block at 200 mV ([1]; 1 mM peptide): > 60%

ac-KIFMK-NH2
δ value of fast block (sodium channels; voltage dependence of fast block, 1998): 0.3
fractional current (I12/I1) after 10 conditioning pulses to 200 mV, LqTx-modified channels ([1]; 1 mM peptide, 100 nM LqTx, n = 6, mean ± SEM, SEM): 0.03 ± 0.02
use-dependent block in the absence or presence of LqTx ([1]; 1.0 mM peptide, 200-mV conditioning pulses): > 95%
conditioning voltage of half-maximal use-dependent block ([1]; 1 mM peptide, channels not modified by LqTx, Fig. 5 A): +125 mV
use-dependent block with conditioning pulses more positive than 150 mV ([1]; 1.5 mM peptide, three cells, unmodified channels): ~100%
δ of use-dependent block ([1]; mean zδ divided by two (two positive charges)): 0.5
time for half-maximal recovery from use-dependent block ([1]; −80 mV): more than 90 s
fraction of extrapolated peak sodium current unblocked at steady state [2]: 21%
k u(0 mV), unblocking rate [2]: 587 ± 40 s⁻¹
time constant of recovery from fast block at −80 mV ([3]; 1 mM peptide, LqTx-modified channels): 0.9 ms
time constant of recovery from fast block at −80 mV ([3]; 1 mM peptide, LqTx-modified channels, SEM): 0.9 ± 0.3 ms
time constant of recovery from fast block at −100 mV ([3]; 1 mM peptide, LqTx-modified channels, interpulse −100 mV, n = 6): 0.6 ± 0.1 ms
time constant of recovery from fast block at −120 mV ([3]; 1 mM peptide, LqTx-modified channels, interpulse −120 mV, n = 6): 0.4 ± 0.1 ms
time constant of recovery from fast block at −140 mV ([3]; 1 mM peptide, LqTx-modified channels, interpulse −140 mV, n = 4): 0.3 ± 0.1 ms
time at which recovery from fast block was half complete ([3]; −80 mV): 0.9 ms

ac-KIQMK-NH2
fast block of sodium channels (in words) (sodium channels; 1994): did not produce fast block
use-dependent block (in words) (sodium channels; 1994): ineffective in use-dependent block
use-dependent block, conditioning pulse protocol (in words) [1, 4]: did not produce significant block

ac-RIFMR-NH2
use-dependent block, conditioning pulse protocol (in words) [1, 4]: significantly more potent than ac-KIFMK-NH2
fast block of LqTx-modified sodium channels (in words) [2]: rapidly blocked LqTx-modified sodium currents
k u(0 mV), unblocking rate [2]: 222 ± 33 s⁻¹

cyclic KIFMK (head to tail)
use-dependent block, conditioning pulse protocol (in words) [1, 4]: nearly as potent in use-dependent block as ac-KIFMK-NH2
use-dependent block at 200 mV ([1]; 1 mM peptide): ~100%
fast block of LqTx-modified sodium channels (in words) [2]: did not exhibit significant fast block
